{"source": "ChEMBL document CHEMBL3779830", "about": "“Diterpenoids from the Roots of Euphorbia fischeriana with Inhibitory Effects on Nitric Oxide Production” (J Nat Prod, 2016)", "key": {"[1]": {"system": "RAW264.7", "assay": "Inhibition of LPS-induced nitric oxide production in mouse RAW264.7 cells after 24 hrs by Griess assay", "type": "functional, cell-based", "conditions": "RAW264.7, 24 h", "outline": "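RAW 264.7 cells seeded at 2 × 10^6 cells/mL and stimulated with 1 μg/mL LPS, with or without compounds, for 24 h at 37 °C. Cell-free supernatant was mixed 1:1 with Griess reagent (2% sulfanilamide in 5% phosphoric acid plus 0.2% N-(1-naphthyl)ethylenediamine). Nitrite was read at 550 nm against sodium nitrite standards. Aminoguanidine and indomethacin were positive controls. Means ± SD from triplicate experiments.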"}, "[2]": {"system": "RAW264.7", "assay": "Cytotoxicity against mouse RAW264.7 cells assessed as cell viability at nitric oxide IC50 level by MTT assay", "type": "cell-based", "outline": "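Viability was read by MTT colorimetric assay on the cells remaining after the NO assay. That assay seeded RAW 264.7 cells at 2 × 10^6 cells/mL and stimulated them with 1 μg/mL LPS, with or without compounds, for 24 h at 37 °C.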"}}, "data": [{"molecule": "CC1=C2C=C3[C@@H](O)C[C@@H]4C(C)(C)CCC[C@@]4(C)[C@@H]3[C@@H](O)[C@H]2OC1=O", "values": [{"measurement": "IC50", "setting": "[1]", "result": "> 20", "unit": "µM"}, {"measurement": "Activity", "setting": "[2]", "result": "Non-toxic"}]}, {"molecule": "CC1=C2[C@@H](O)C3=C([C@@H](O)[C@H]2OC1=O)[C@]1(C)CCCC(C)(C)[C@H]1CC3", "values": [{"measurement": "IC50", "setting": "[1]", "result": "> 20", "unit": "µM"}, {"measurement": "Activity", "setting": "[2]", "result": "Non-toxic"}]}, {"molecule": "CC1=C[C@]23C(=O)[C@@H](C=C(CO)[C@@H](O)[C@]2(O)[C@H]1O)[C@H]1[C@@H](C[C@H]3C)C1(C)C", "note": "[INGENOL]", "values": [{"measurement": "IC50", "setting": "[1]", "result": "> 20", "unit": "µM"}, {"measurement": "Activity", "setting": "[2]", "result": "Non-toxic"}]}, {"molecule": "CC1=C2[C@@H](O)[C@@]3(O)CC[C@@H]4C(C)(C)CCC[C@@]4(C)[C@@H]3[C@@H](O)[C@H]2OC1=O", "values": [{"measurement": "IC50", "setting": "[1]", "result": "> 20", "unit": "µM"}, {"measurement": "Activity", "setting": "[2]", "result": "Non-toxic"}]}, {"molecule": "COc1ccc2c(c1)c(CC(=O)O)c(C)n2C(=O)c1ccc(Cl)cc1", "note": "[INDOMETHACIN]", "values": [{"measurement": "IC50", "setting": "[1]", "result": 12.5, "unit": "µM"}]}, {"molecule": "CC1=C2C(=O)C3=C([C@@H](O)[C@H]2OC1=O)[C@]1(C)CCCC(C)(C)[C@H]1CC3", "values": [{"measurement": "IC50", "setting": "[1]", "result": "> 20", "unit": "µM"}, {"measurement": "Activity", "setting": "[2]", "result": "Non-toxic"}]}, {"molecule": "C=C[C@]1(C)CC[C@@]2(C)C3=CC(=O)O[C@@H]3C(C)(C)C[C@H](O)[C@@H]2C1", "values": [{"measurement": "IC50", "setting": "[1]", "result": "> 20", "unit": "µM"}, {"measurement": "Activity", "setting": "[2]", "result": "Non-toxic"}]}, {"molecule": "CC1=C2[C@@H](O)C3=CC[C@@H]4C(C)(C)CCC[C@@]4(C)[C@@H]3[C@@H](O)[C@H]2OC1=O", "values": [{"measurement": "IC50", "setting": "[1]", "result": "> 20", "unit": "µM"}, {"measurement": "Activity", "setting": "[2]", "result": "Non-toxic"}]}, {"molecule": "C=C[C@]1(C)CC[C@@]2(C)c3cc(O)c(O)c(C)c3CC[C@@H]2C1", "values": [{"measurement": "IC50", "setting": "[1]", "result": 7.4, "unit": "µM"}, {"measurement": "Activity", "setting": "[2]", "result": "Non-toxic"}]}, {"molecule": "C=C1C[C@@]23CC[C@@H]4C(C)(C)C(=O)CC[C@@]4(C)[C@@H]2C[C@@H]1[C@@H](O)C3=O", "values": [{"measurement": "IC50", "setting": "[1]", "result": "> 20", "unit": "µM"}, {"measurement": "Activity", "setting": "[2]", "result": "Non-toxic"}]}, {"molecule": "CC1=C2[C@H](OC1=O)[C@H](O)[C@H]1[C@]3(C)CCCC(C)(C)[C@H]3CC[C@@]1(O)[C@H]2O", "values": [{"measurement": "IC50", "setting": "[1]", "result": 5.6, "unit": "µM"}, {"measurement": "Activity", "setting": "[2]", "result": "Non-toxic"}]}, {"molecule": "CC1=C2C=C3CC[C@@H]4C(C)(C)CCC[C@@]4(C)[C@@H]3[C@H](O)[C@H]2OC1=O", "values": [{"measurement": "IC50", "setting": "[1]", "result": "> 20", "unit": "µM"}, {"measurement": "Activity", "setting": "[2]", "result": "Non-toxic"}]}, {"molecule": "C[C@H]1C[C@]2(OC(=O)/C=C/c3ccccc3)C(=O)/C(CO)=C/[C@@H]3[C@H](CC[C@@]4(C)O[C@H]4[C@H]2[C@H]1O)C3(C)C", "values": [{"measurement": "IC50", "setting": "[1]", "result": 9.4, "unit": "µM"}, {"measurement": "Activity", "setting": "[2]", "result": "Non-toxic"}]}, {"molecule": "N=C(N)NN", "note": "[PIMAGEDINE]", "values": [{"measurement": "IC50", "setting": "[1]", "result": 18.7, "unit": "µM"}]}, {"molecule": "CC1=C2[C@H]3O[C@]34CC[C@@H]3C(C)(C)CCC[C@@]3(C)[C@@H]4[C@@H](O)[C@H]2OC1=O", "values": [{"measurement": "IC50", "setting": "[1]", "result": 12.6, "unit": "µM"}, {"measurement": "Activity", "setting": "[2]", "result": "Non-toxic"}]}, {"molecule": "C=C[C@]1(C)CC[C@]2(C)[C@H](CC[C@H]3[C@@](C)(CO)C(=O)C=C[C@]32O)C1", "values": [{"measurement": "Activity", "setting": "[2]", "result": "Non-toxic"}]}]}
